≈ marks a conversion by molar mass, not a printed value.
Tests used:
[1] = test system: Trypanosoma cruzi; test: Antiparasitic activity against Trypanosoma cruzi Y infected gamma irradiated L6E9 myoblast; conditions: L6E9, light or radiation study
[2] = test system: Toxoplasma gondii; test: Antiparasitic activity against Toxoplasma gondii tachyzoites m2m3 infected HFF cells; assay type: functional, organism-based
Procedure, shortened: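 YFP-expressing m2m3 tachyzoites, filtered and needle-passed, were inoculated at 10⁴/ml onto confluent HFF monolayers. Medium was DMEM with 10% fetal bovine serum, 2 mM glutamine and 1 mM pyruvate, with drugs serially diluted in it. Plates were held at 37 °C and read daily for fluorescence from the bottom (ex 510, em 540 nm). IC50 came from fitting I = Imax·C/(IC50 + C), with Imax = 100%.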

[3] = test system: Trypanosoma cruzi; test: Antiparasitic activity against Trypanosoma cruzi Y amastigotes infected gamma irradiated L6E9 myoblast; assay type: functional, organism-based; conditions: L6E9, light or radiation study
Procedure, shortened: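 Gamma-irradiated L6E9 myoblasts were kept in DMEM with 20% FCS for 24 h at 37 °C and 5% CO₂. They were then infected with Y-strain trypomastigotes or amastigotes (4.17 × 10⁶/well) for 2 h at 37 °C and 7% CO₂, then washed. [5,6-³H]uracil and aqueous drug solutions were added for 72 h. TCA-precipitable counts were taken on day 3, and percent inhibition was calculated from cpm differences versus control.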

| SMILES | IC50 [1] [µg/mL] | IC50 [2] [µM] | IC50 [3] [µM] |
| --- | --- | --- | --- |
| Fc1ccc(Oc2ccc(OCCOC3CCCCO3)cc2)cc1 (stereo unspecified) | > 20 | 6.16 | 14.4 |
| N#CSCCOc1ccc(Oc2cccc(F)c2)cc1 | 1.74 (≈ 6.01 µM) | 15.8 | 4.3 |
| Fc1cccc(Oc2ccc(OCCOC3CCCCO3)cc2)c1 (stereo unspecified) | > 20 | 3.99 | 19 |
| N#CSCCOc1ccc(Oc2ccccc2)cc1 | 2.6 (≈ 9.58 µM) | 2.8 | 12 |
| O=C1C(O)=C([C@H]2CC[C@H](c3ccc(Cl)cc3)CC2)C(=O)c2ccccc21 [ATOVAQUONE] |  | 0.29 |  |
| N#CSCCOc1ccc(Oc2ccc(F)cc2)cc1 | 1.95 (≈ 6.74 µM) | 3.85 | 3.7 |

From ChEMBL document CHEMBL1149670, “Fluorine-containing aryloxyethyl thiocyanate derivatives are potent inhibitors of Trypanosoma cruzi and Toxoplasma gondii proliferation” (Bioorg Med Chem Lett, 2007)
